In ChEMBL document CHEMBL1129972 (J Med Chem, 1997):
Bridge positions count the residues as written; N and C are the ends. Square brackets hold non-standard residues; d marks the D form. Peptide text beside a SMILES is read from it. Pen = CC(C)(S)[C@H](N)C(=O)O; hCys = N[C@@H](CCS)C(=O)O

How the values were obtained:
[1] = molecular target: T1, Angiotensin II receptor (AT-1) type-1 (Rattus norvegicus, UniProt P29089+P25095); assay: Inhibitory concentration against [125 I]Ang II binding to rat pituitary membranes Angiotensin II receptor type 1 without 0.2% bovine serum albumin
T1 sequence (P29089 whole entry): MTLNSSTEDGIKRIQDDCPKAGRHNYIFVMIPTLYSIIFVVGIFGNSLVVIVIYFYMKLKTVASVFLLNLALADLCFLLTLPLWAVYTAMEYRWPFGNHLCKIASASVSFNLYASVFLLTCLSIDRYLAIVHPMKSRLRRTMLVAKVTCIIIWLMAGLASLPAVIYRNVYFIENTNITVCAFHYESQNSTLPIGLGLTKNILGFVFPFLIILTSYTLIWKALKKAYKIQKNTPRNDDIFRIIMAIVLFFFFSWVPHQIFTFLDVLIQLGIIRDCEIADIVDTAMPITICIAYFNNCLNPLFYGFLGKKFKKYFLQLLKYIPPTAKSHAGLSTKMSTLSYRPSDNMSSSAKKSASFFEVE
T1 sequence (P25095 whole entry): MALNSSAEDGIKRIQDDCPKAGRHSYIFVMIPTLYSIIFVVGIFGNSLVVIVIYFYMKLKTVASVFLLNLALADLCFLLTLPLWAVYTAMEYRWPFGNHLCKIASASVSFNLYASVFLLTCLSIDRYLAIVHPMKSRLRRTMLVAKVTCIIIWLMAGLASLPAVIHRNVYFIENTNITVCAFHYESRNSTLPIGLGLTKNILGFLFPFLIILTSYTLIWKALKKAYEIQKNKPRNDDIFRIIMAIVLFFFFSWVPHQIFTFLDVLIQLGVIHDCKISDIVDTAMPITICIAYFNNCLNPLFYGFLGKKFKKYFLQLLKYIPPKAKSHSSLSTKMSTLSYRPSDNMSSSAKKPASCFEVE

Oryctolagus cuniculus [2] = organism: Oryctolagus cuniculus; assay: Concentration which produces 50% of maximal contractile response at rabbit aorta strips; format: functional
In short: (§1)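 Thoracic aortic rings (2 mm) from male New Zealand white rabbits (2.5–3.5 kg, pentobarbitone-anesthetized) in Krebs' bicarbonate buffer, 38.5 °C, pH 7.4, 95% O2/5% CO2; isometric tension, 2 g resting, ~90 min equilibration with one 300 nM Ang II challenge. Control cumulative Ang II curve (3×10^-10–10^-7 M), then cumulative test-compound curve 3×10^-10–10^-5 M; response as % of control Ang II maximum.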

[3] = molecular target: T1, Angiotensin II receptor (AT-1) type-1; assay: Inhibitory concentration against specific binding of [125 I]Ang II to rat pituitary membranes (Angiotensin II receptor, type 1) in presence of 0.2% bovine serum albumin; format: cell membranes, Membrane
Oryctolagus cuniculus [4] = organism: Oryctolagus cuniculus; assay: Contractile activity in isolated rabbit aortic rings; format: functional, Aorta; in short: as §1

| IC50 [1] [nM] | EC50 (Oryctolagus cuniculus [2]) [nM] | IC50 [3] [nM] | Compound | pD2 (Oryctolagus cuniculus [4]) |
| --- | --- | --- | --- | --- |
| > 100000 |  |  | CC[C@H](C)[C@@H](C(=O)N[C@@H](Cc1cnc[nH]1)C(=O)N1CCC[C@H]1C(=O)N[C@@H](Cc1ccccc1)C(=O)O)N1Cc2cc(NC(=O)[C@H](CCCN=C(N)N)NC(=O)[C@@H](N)CC(=O)O)ccc2[C@@H](Cc2ccc(O)cc2)C1=O |  |
| 2 |  |  | CC[C@H](C)[C@@H](C(=O)N[C@@H](Cc1c[nH]cn1)C(=O)N1CCC[C@H]1C(=O)N[C@@H](Cc1ccccc1)C(=O)O)N1CCC(CNC(=O)[C@H](CCCN=C(N)N)NC(=O)[C@@H](N)CC(=O)O)=C[C@H](Cc2ccc(O)cc2)C1=O |  |
| > 100000 |  |  | CC[C@H](C)[C@@H](C(=O)N[C@@H](Cc1c[nH]cn1)C(=O)N1CCC[C@H]1C(=O)N[C@@H](Cc1ccccc1)C(=O)O)N1Cc2cc(NC(=O)[C@H](CCCN=C(N)N)NC(=O)[C@@H](N)CC(=O)O)ccc2[C@H](Cc2ccc(O)cc2)C1=O |  |
| 2.8 | 830 |  | CC[C@H](C)[C@@H](C(=O)N[C@@H](Cc1c[nH]cn1)C(=O)N1CCC[C@H]1C(=O)N[C@@H](Cc1ccccc1)C(=O)O)N1CCC(CNC(=O)[C@H](CCCN=C(N)N)NC(=O)[C@@H](N)CC(=O)O)=C[C@@H](Cc2ccc(O)cc2)C1=O |  |
| 2.9 |  | 28 | NC(N)=NCCC[C@H](NC(=O)[C@@H](N)CC(=O)O)C(=O)N[C@H]1CSSC[C@@H](C(=O)N[C@@H](Cc2c[nH]cn2)C(=O)N2CCC[C@H]2C(=O)N[C@@H](Cc2ccccc2)C(=O)O)NC(=O)[C@H](Cc2ccc(O)cc2)NC1=O (H-DRCYCHPF-OH; disulfide 3-5) |  |
| 0.9 | 217 | 3.8 | CC1(C)SSC(C)(C)[C@@H](C(=O)N[C@@H](Cc2c[nH]cn2)C(=O)N2CCC[C@H]2C(=O)N[C@@H](Cc2ccccc2)C(=O)O)NC(=O)[C@H](Cc2ccc(O)cc2)NC(=O)[C@H]1NC(=O)[C@H](CCCN=C(N)N)NC(=O)[C@@H](N)CC(=O)O (H-DR[Pen]Y[Pen]HPF-OH; disulfide 3-5) |  |
| 1.7 |  | 15.4 | NC(N)=NCCC[C@H](NC(=O)[C@@H](N)CC(=O)O)C(=O)N[C@H]1CCSSCC[C@@H](C(=O)N[C@@H](Cc2c[nH]cn2)C(=O)N2CCC[C@H]2C(=O)N[C@@H](Cc2ccccc2)C(=O)O)NC(=O)[C@H](Cc2ccc(O)cc2)NC1=O (H-DR[hCys]Y[hCys]HPF-OH; disulfide 3-5) | 8.48 |
|  | 2.6 |  | CC[C@H](C)[C@H](NC(=O)[C@H](Cc1ccc(O)cc1)NC(=O)[C@@H](NC(=O)[C@H](CCCNC(=N)N)NC(=O)[C@@H](N)CC(=O)O)C(C)C)C(=O)N[C@@H](Cc1cnc[nH]1)C(=O)N1CCC[C@H]1C(=O)N[C@@H](Cc1ccccc1)C(=O)O [ANGIOTENSIN II] |  |
